From ChEMBL document CHEMBL1138476 (J Med Chem, 2009)
pIC50: −log10 of the molar value. Converted amounts (≈) assume the structure as drawn. The source made the active and inactive calls. No cut-off for these calls is given here.

Assays:
[1] = target: T1, Corticotropin-releasing factor receptor 1 (Rattus norvegicus, UniProt P35353); experiment: Displacement of [125I]Tyro-rat/human CRF from CRF1 receptor in rat cortical membrane by gamma counting; format: cell membranes
T1 sequence (P35353 whole entry): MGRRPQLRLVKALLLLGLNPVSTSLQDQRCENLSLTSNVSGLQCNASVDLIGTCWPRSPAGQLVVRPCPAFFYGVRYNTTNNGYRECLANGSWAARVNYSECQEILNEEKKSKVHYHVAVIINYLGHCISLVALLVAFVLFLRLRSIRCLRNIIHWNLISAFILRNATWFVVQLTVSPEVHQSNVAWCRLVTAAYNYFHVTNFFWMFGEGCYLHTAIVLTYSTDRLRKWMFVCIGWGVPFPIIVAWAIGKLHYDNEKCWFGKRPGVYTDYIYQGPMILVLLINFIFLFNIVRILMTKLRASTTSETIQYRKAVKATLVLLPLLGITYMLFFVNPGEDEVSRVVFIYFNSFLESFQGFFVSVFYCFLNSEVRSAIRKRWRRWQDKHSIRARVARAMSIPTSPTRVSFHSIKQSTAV
Summary of the method: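 Binding to CRF receptors in rat cortical homogenate.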

[2] = AUC in Beagle dog at 1 mg/kg, po by cassette dosing; format: ADME, organism-based, Canis lupus familiaris; design: dose 1 mg/kg, route oral; conditions: plasma
[3] = Half life in Beagle dog at 1 mg/kg, po by cassette dosing; format: ADME, organism-based, Canis lupus familiaris; design: dose 1 mg/kg, route oral; conditions: in vivo
[4] = Cmax in Beagle dog at 1 mg/kg, po by cassette dosing; format: ADME, organism-based, Canis lupus familiaris; design: dose 1 mg/kg, route oral; conditions: in vivo
[5] = Lipophilicity log P of the compound; format: physicochemical; conditions: octanol/water
Rattus norvegicus [6] = experiment: Anxiolytic activity in rat assessed as decrease in latency to exit dark chamber at 10 mg/kg, po by defensive withdrawal test relative to untreated control; format: functional; design: scale not given: the % may be the effect or the level left
Summary of the method: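 Rat defensive withdrawal: latency to leave the dark chamber and explore the open field, maximum 900 s. Dosed orally in 0.25% Methocel 60 min before testing; n = 8 per dose, mean ± SEM. Analysed by Kruskal–Wallis followed by Mann–Whitney U against vehicle.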

[7] = Solubility in dilute HCl at pH 2.3; format: physicochemical
[8] = Aqueous solubility at pH 7.4; format: physicochemical; conditions: aqueous medium
Summary of the method: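 Solubility measured in water at pH 7.4.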

Rattus norvegicus [9] = experiment: Anxiolytic activity in rat assessed as increase in time spent on open arm at 18 mg/kg, po by elevated plus-maze test; format: functional, organism-based; design: dose 18 mg/kg
Summary of the method: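 Rat elevated plus maze: percent of test time spent in the open arms. Oral dosing in 0.25% Methocel 60 min before testing; n = 12 per dose, mean ± SEM. Analysed by ANOVA followed by Fisher's LSD comparisons against vehicle.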

[10] = Aqueous solubility at pH 7; format: physicochemical; conditions: aqueous medium
Rattus norvegicus [11] = experiment: Effect on gastrointestinal motility in fasted Sprague-Dawley rat assessed as distance of charcoal moved from stomach to cecum at 0.3 mg/kg, ip (RVb= 38.4+/-3.8 %); format: functional, Caecum; conditions: route intraperitoneal

Row | SMILES | pIC50 [1] | further results
1 | CCCN(CCC)c1nc(C)nc2c(-c3c(C)cc(N(C)C)nc3C)c(C)nn12 | 7.83 | 
2 | CCN(CC)c1nc(C)nc2c(-c3cnc(OC)cc3C)c(C)nn12 | 7.84 | 
3 | COCCN(CCOC)c1nc(C)nc2c(-c3ccc(OC)nc3C)c(C)nn12 | 8.07 | AUC [2]: 1470 nM·h; half-life [3]: 10.3 h; Cmax [4]: 0.275 µM
4 | CCCCN(CCC)c1nc(C)nc2c(-c3ccc(OC)nc3C)c(C)nn12 | 8.62 | 
5 | CCN(CC)c1nc(C)nc2c(-c3ccc(OC)nc3C)c(C)nn12 | 7.92 | 
6 | CCC(CC)Nc1nc(C)nc2c(-c3cnc(N(C)C)cc3C)c(C)nn12 | 7.61 | 
7 | COCC(COC)Nc1nc(C)nc2c(-c3ccc(Cl)cc3Cl)c(C)nn12 |  | logP [5]: 4.97; Activity (Rattus norvegicus [6]): 72%; solubility [7]: 0.23 mg/mL (≈ 561 µM); solubility [8]: < 0.001 mg/mL; Activity (Rattus norvegicus [9]): Active; solubility [10]: < 0.001 mg/mL
8 | COCCN(CCOC)c1nc(C)nc2c(-c3cnc(OC)cc3C)c(C)nn12 | 7.62 | 
9 | COCCN(CCOC)c1nc(C)nc2c(-c3c(C)cc(N(C)C)nc3C)c(C)nn12 | 6.88 | 
10 | CCCCN(CC)c1nc(C)nc2c(-c3ccc(OC)nc3C)c(C)nn12 | 8.31 | 
11 | C[N+](C)(C)CCOC(N)=O.[Cl-] [CARBACHOL] |  | Activity (Rattus norvegicus [11]): 55.8%
12 | CCCN(C)c1nc(C)nc2c(-c3ccc(OC)nc3C)c(C)nn12 | 7.75 | 
13 | CCC[C@H](C)Nc1nc(C)nc2c(-c3ccc(OC)nc3C)c(C)nn12 | 8.35 | 
14 | CCC(CC)Nc1nc(C)nc2c(-c3c(C)cc(N(C)C)nc3C)c(C)nn12 | 7.59 | 
15 | CCN(C)c1nc(C)nc2c(-c3ccc(OC)nc3C)c(C)nn12 | 7.09 | 
16 | COCCN(CCOC)c1nc(C)nc2c(-c3cnc(N(C)C)cc3C)c(C)nn12 | 7.04 | 
17 | CCCN(CC1CC1)c1nc(C)nc2c(-c3ccc(OC)nc3C)c(C)nn12 | 8.80 | 
